According to publication PMC12023741 (RSC Advances, 2025):

How the values were obtained:
[1] = DPPH free radical scavenging; format: biochemical; details: read-out: DPPH scavenging activity IC50; stable DPPH radical; mean ± SE, n = 3
How it was run: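 Radical-scavenging capacity of the test compounds toward DPPH was measured by a modified Zheleva-Dimitrova procedure. Scavenging activity was recorded and IC50 values were derived from it. Data are mean ± SE, n = 3.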

HepG2 cell line = assay: MTT assay, HepG2; format: cell-based; details: for antitumor effect (in words): HepG2, MTT assay, compared to DOX
MCF-7 cell line = assay: MTT assay, MCF-7; format: cell-based; details: for antitumor effect (in words): MCF-7, MTT assay, compared to DOX
HCT-116 cell line = assay: MTT assay, HCT-116; format: cell-based; details: for antitumor effect (in words): HCT-116, MTT assay, compared to DOX
[2] = test system: WI-38 normal cells (human lung fibroblast); assay: MTT assay, WI-38 normal cells; format: cell-based

| IC50 [1] [µM] | IC50 (HepG2 cell line; Homo sapiens, HepG2) [µM] | IC50 (MCF-7 cell line; Homo sapiens, MCF7) [µM] | IC50 (HCT-116 cell line; Homo sapiens, HCT-116) [µM] | Compound | antitumor effect (in words) (HepG2 cell line) | antitumor effect (in words) (MCF-7 cell line) | antitumor effect (in words) (HCT-116 cell line) | cytotoxic effect on normal cells (in words) [2] |
| --- | --- | --- | --- | --- | --- | --- | --- | --- |
| 21.4 ± 0.17 | – | – | – | NC1=NN(c2ccccc2)C(=O)C1/N=N/c1ccc(C(=O)C=Cc2ccccc2)cc1 (stereo not drawn) [Compound 3a, 5-Amino-4-((E)-(4-cinnamoylphenyl)diazenyl)-2-phenyl-2,4-dihydro-3H-pyrazol-3-one] | impressive antitumor effects | impressive antitumor effects | impressive antitumor effects | – |
| 19.95 ± 0.14 | 5.03 ± 0.4 | 3.92 ± 0.2 | 6.34 ± 0.5 | COc1cc(/C=C/C(=O)c2ccc(/N=N/C3C(=O)N(c4ccccc4)N=C3N)cc2)ccc1O (stereo not drawn) [Compound 3b, 5-Amino-4-((E)-(4-((E)-3-(4-hydroxy-3-methoxyphenyl)acryloyl)phenyl)diazenyl)-2-phenyl-2,4-dihydro-3H-pyrazol-3-one] | – | – | – | safe toxic profile on normal cells |
| 94.18 ± 0.45 | – | – | – | NC1=NN(c2ccccc2)C(=O)C1/N=N/c1ccc(C(=O)/C=C/c2ccc(O)cc2)cc1 (stereo not drawn) [Compound 3c, 5-Amino-4-((E)-(4-((E)-3-(4-hydroxyphenyl)acryloyl)phenyl)diazenyl)-2-phenyl-2,4-dihydro-3H-pyrazol-3-one] | weak effect | weak effect | weak effect | – |
| 48.59 ± 0.28 | – | – | – | NC1=NN(c2ccccc2)C(=O)C1/N=N/c1ccc(C(=O)/C=C/c2ccccc2O)cc1 (stereo not drawn) [Compound 3d, 5-Amino-4-((E)-(4-((E)-3-(2-hydroxyphenyl)acryloyl)phenyl)diazenyl)-2-phenyl-2,4-dihydro-3H-pyrazol-3-one] | moderate effect | moderate effect | moderate effect | – |
| 32.79 ± 0.21 | – | – | – | CN(C)c1ccc(/C=C/C(=O)c2ccc(/N=N\C3C(=O)N(c4ccccc4)N=C3N)cc2)cc1 (stereo not drawn) [Compound 3e, 5-Amino-4-((Z)-(4-((E)-3-(4-(dimethylamino)phenyl)acryloyl)phenyl)diazenyl)-2-phenyl-2,4-dihydro-3H-pyrazol-3-one] | moderate effect | moderate effect | moderate effect | – |
| 27.25 ± 0.19 | – | – | – | NC1=NN(c2ccccc2)C(=O)C1/N=N/c1ccc(C(=O)C=Cc2ccco2)cc1 (stereo not drawn) [Compound 3f, (E)-3-Amino-4-((4-(3-(furan-2-yl)acryloyl)phenyl)diazenyl)-1-phenyl-1H-pyrazol-5(4H)-one] | impressive antitumor effects | impressive antitumor effects | impressive antitumor effects | – |
| 73.63 ± 0.39 | – | – | – | NC1=NN(c2ccccc2)C(=O)C1/N=N/c1ccc(C(=O)/C=C/C=C/c2ccccc2)cc1 (stereo not drawn) [Compound 3g, 5-Amino-2-phenyl-4-((E)-(4-((2E,4E)-5-phenylpenta-2,4-dienoyl)phenyl)diazenyl)-2,4-dihydro-3H-pyrazol-3-one] | weak effect | weak effect | weak effect | – |
| 16.81 ± 0.1 | – | – | – | O=C1O[C@H]([C@@H](O)CO)C(O)=C1O [L-ascorbic acid, reference compound] | – | – | – | – |
